The source made the active and inactive calls. The rule behind the calls is not given here.
What was measured:
[1] = molecular target: T1, Autotaxin (Homo sapiens, UniProt Q13822); assay: Inhibition of autotaxin at 10 uM
Procedure, shortened: (§1)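 Single-dose screen: inhibitor 10 μM final, purified recombinant human ATX 8.3 nM, FS-3 1 μM, fatty acid free BSA 30 μM in Tris pH 8 buffer (1 mM MgCl2, 1 mM CaCl2, 3 mM KCl, 140 mM NaCl), 37 °C. Fluorescence (ex 485/em 538) read every 2 min; percent activity vs vehicle after no-ATX subtraction at 1 h; mean ± SD of three wells.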

[2] = molecular target: T1, Autotaxin; assay: Inhibition of human recombinant C-terminal FLAG-tagged autotaxin expressed in baculovirus-infected Sf9 cells assessed as FS-3 hydrolysis at 10 uM relative to control; procedure, shortened: as §1
[3] = molecular target: T1, Autotaxin; assay: Inhibition of human recombinant C-terminal FLAG-tagged autotaxin expressed in baculovirus-infected Sf9 cells assessed as FS-3 hydrolysis
Procedure, shortened: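 Dose response: final inhibitor 30, 10, 3, 1, 0.3, 0.1, 0.03 μM, plus 0.01 and 0.003 μM for some compounds; purified human ATX 8.3 nM, 1 μM FS-3, 30 μM fatty acid free BSA, Tris pH 8 buffer, 37 °C. Fluorescence ex 485/em 538 every 2 min; percent activity vs vehicle at 1 h after no-ATX background subtraction; mean of three wells.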

[4] = molecular target: T1, Autotaxin; assay: Noncompetitive inhibition of human recombinant C-terminal FLAG-tagged autotaxin expressed in baculovirus-infected Sf9 cells assessed as FS-3 hydrolysis by Michaelis-Menten method
[5] = molecular target: T2, Glycerophosphocholine cholinephosphodiesterase ENPP6 (Homo sapiens) (UniProt Q6UWR7); assay: Inhibition of human recombinant C-terminal FLAG-tagged NPP6 expressed in baculovirus-infected Sf9 cells assessed as pNPPC hydrolysis at 10 uM relative to control
T2 sequence (whole entry): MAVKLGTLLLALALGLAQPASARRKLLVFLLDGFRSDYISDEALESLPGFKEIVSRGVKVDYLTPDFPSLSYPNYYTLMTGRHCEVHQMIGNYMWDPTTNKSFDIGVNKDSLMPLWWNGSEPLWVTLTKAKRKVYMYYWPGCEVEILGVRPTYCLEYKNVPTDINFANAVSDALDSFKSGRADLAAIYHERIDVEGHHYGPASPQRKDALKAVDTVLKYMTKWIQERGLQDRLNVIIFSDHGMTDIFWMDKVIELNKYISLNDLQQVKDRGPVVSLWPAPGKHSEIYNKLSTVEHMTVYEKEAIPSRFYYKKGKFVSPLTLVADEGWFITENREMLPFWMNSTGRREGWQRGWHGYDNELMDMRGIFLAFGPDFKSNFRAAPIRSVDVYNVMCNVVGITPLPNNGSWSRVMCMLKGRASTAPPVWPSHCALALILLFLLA
Procedure, shortened: (§2)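 Purified Sf9-expressed FLAG-tagged enzyme 8.3 nM with inhibitor 10 μM final. NPP6: pNPPC 10 μM in 100 mM Tris-HCl, 500 mM NaCl, 0.05% Triton X-100, pH 9. NPP7: pNPPC 500 μM in 50 mM Tris HCl, 150 mM NaCl, 10 mM sodium taurocholate, pH 8. 37 °C, A405 every 2 min; percent activity vs vehicle at 1 h after no-enzyme subtraction; three wells.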

[6] = molecular target: T3, Ectonucleotide pyrophosphatase/phosphodiesterase family member 7 (Homo sapiens) (UniProt Q6UWV6); assay: Inhibition of human recombinant C-terminal FLAG-tagged NPP7 expressed in baculovirus-infected Sf9 cells assessed as pNPPC hydrolysis at 10 uM relative to control; procedure, shortened: as §2
T3 sequence (whole entry): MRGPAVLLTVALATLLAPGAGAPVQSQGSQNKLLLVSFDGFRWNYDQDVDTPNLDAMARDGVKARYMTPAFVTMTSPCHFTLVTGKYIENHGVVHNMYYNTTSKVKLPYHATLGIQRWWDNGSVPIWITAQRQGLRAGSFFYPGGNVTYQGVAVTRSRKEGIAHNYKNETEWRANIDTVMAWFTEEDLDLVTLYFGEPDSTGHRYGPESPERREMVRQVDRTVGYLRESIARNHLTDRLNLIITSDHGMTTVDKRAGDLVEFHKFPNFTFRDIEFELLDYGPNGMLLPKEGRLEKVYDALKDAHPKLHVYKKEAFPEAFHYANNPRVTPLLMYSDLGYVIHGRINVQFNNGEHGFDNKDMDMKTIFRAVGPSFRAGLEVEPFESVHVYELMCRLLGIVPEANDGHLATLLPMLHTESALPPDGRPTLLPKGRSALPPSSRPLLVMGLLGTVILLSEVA

[7] = molecular target: T1, Autotaxin; assay: Inhibition of human recombinant C-terminal FLAG-tagged autotaxin expressed in baculovirus-infected Sf9 cells assessed as FS-3 hydrolysis at 1 uM; values are per cent of control
[8] = molecular target: T1, Autotaxin; assay: Inhibition of human recombinant C-terminal FLAG-tagged autotaxin expressed in baculovirus-infected Sf9 cells assessed as FS-3 hydrolysis at 3 uM; values are per cent of control
[9] = molecular target: T1, Autotaxin; assay: Inhibition of human recombinant C-terminal FLAG-tagged autotaxin expressed in baculovirus-infected Sf9 cells assessed as FS-3 hydrolysis at 10 uM; values are per cent of control
[10] = molecular target: T1, Autotaxin; assay: Inhibition of human recombinant C-terminal FLAG-tagged autotaxin expressed in baculovirus-infected Sf9 cells assessed as FS-3 hydrolysis at 30 uM; values are per cent of control
[11] = molecular target: T1, Autotaxin; assay: Inhibition of human recombinant C-terminal FLAG-tagged autotaxin expressed in baculovirus-infected Sf9 cells assessed as FS-3 hydrolysis at 0.1 uM; values are per cent of control
[12] = molecular target: T1, Autotaxin; assay: Inhibition of human recombinant C-terminal FLAG-tagged autotaxin expressed in baculovirus-infected Sf9 cells assessed as FS-3 hydrolysis at 0.3 uM; values are per cent of control
[13] = molecular target: T1, Autotaxin; assay: Inhibition of human recombinant C-terminal FLAG-tagged autotaxin expressed in baculovirus-infected Sf9 cells assessed as FS-3 hydrolysis at 0.01 uM; values are per cent of control
[14] = molecular target: T1, Autotaxin; assay: Inhibition of human recombinant C-terminal FLAG-tagged autotaxin expressed in baculovirus-infected Sf9 cells assessed as FS-3 hydrolysis at 0.03 uM; values are per cent of control
[15] = molecular target: T1, Autotaxin; assay: Inhibition of human recombinant C-terminal FLAG-tagged autotaxin expressed in baculovirus-infected Sf9 cells assessed as FS-3 hydrolysis at 0.003 uM; values are per cent of control
[16] = molecular target: T1, Autotaxin; assay: Inhibition of human recombinant C-terminal FLAG-tagged autotaxin expressed in baculovirus-infected Sf9 cells using lysophosphatidylcholine as substrate assessed as choline release by Amplex red reagent assay
Procedure, shortened: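 LPC 16:0 100 μM with purified human ATX 8.3 nM and inhibitor 10 μM final, 30 μM fatty acid free BSA, 50 mM Tris/5 mM CaCl2 pH 7.4, 37 °C. Choline detected by choline oxidase 0.1 U/mL, HRP 1 U/mL, Amplex Red 10 μM; fluorescence ex 560/em 590 every 2 min, percent of vehicle at 1 h after no-ATX subtraction; mean ± SD of three wells.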

[17] = molecular target: T1, Autotaxin; assay: Competitive inhibition of human recombinant C-terminal FLAG-tagged autotaxin expressed in baculovirus-infected Sf9 cells assessed as FS-3 hydrolysis by Michaelis-Menten method

Compound | inhibition [1] [%] | inhibition [2] [%] | IC50 [3] [nM] | Ki [4] [nM] | inhibition [5] [%] | inhibition [6] [%] | residual activity [7] [%] | residual activity [8] [%] | residual activity [9] [%] | residual activity [10] [%] | residual activity [11] [%] | residual activity [12] [%] | residual activity [13] [%] | residual activity [14] [%] | residual activity [15] [%] | inhibition [16] | Ki [17] [nM]
O=[As](O)(O)c1ccc(Cc2ccc([As](=O)(O)O)cc2)cc1 | 98 | – | – | – | – | – | – | – | – | – | – | – | – | – | – | – | –
CCn1cc(C(=O)O)c(=O)c2cnc(N3CCN(C(=S)Nc4cc(Cl)cc(Cl)c4)CC3)nc21 | 100 | – | – | – | – | – | – | – | – | – | – | – | – | – | – | – | –
Nc1c(/N=N/c2ccc(-c3ccc(/N=N/c4cc(S(=O)(=O)O)c5ccccc5c4N)cc3)cc2)cc(S(=O)(=O)O)c2ccccc12 [CONGO RED] | – | 82 | 1310 | 1890 | -3 | 2 | 54.9 | 36.7 | 14.6 | 5.29 | 91.2 | 77.3 | 99.8 | 94.6 | 99.9 | – | –
CC1=NN(c2ccc(/C=C/c3ccc(NC(=O)Nc4ccc(/C=C/c5ccc(N6N=C(C)C(/N=N/c7ccccc7C(=O)O)C6=O)cc5S(=O)(=O)O)c(S(=O)(=O)O)c4)cc3S(=O)(=O)O)c(S(=O)(=O)O)c2)C(=O)C1/N=N/c1ccccc1C(=O)O (configuration not stated) | – | 13 | – | – | – | – | – | – | – | – | – | – | – | – | – | Active | –
COc1cc(-c2ccc(/N=N/c3c(S(=O)(=O)O)cc4cc(S(=O)(=O)O)cc(N)c4c3O)c(OC)c2)ccc1/N=N/c1c(S(=O)(=O)O)cc2cc(S(=O)(=O)O)cc(N)c2c1O | – | 93 | 372 | – | -3 | -1 | 26 | 14.1 | 6 | 2.68 | 72 | 52.9 | 93.9 | 86.2 | 97.5 | – | 271
COc1c(C=O)c(O)cc2c1C(=O)c1ccccc1C2=O | 70 | – | – | – | – | – | – | – | – | – | – | – | – | – | – | – | –
Cc1cc(-c2ccc(/N=N/c3ccc4c(S(=O)(=O)O)cc(S(=O)(=O)O)c(N)c4c3O)c(C)c2)ccc1/N=N/c1ccc2c(S(=O)(=O)O)cc(S(=O)(=O)O)c(N)c2c1O [EVANS BLUE] | – | 64 | 922 | – | -2 | -2 | 47.9 | 35.8 | 26.2 | 13.3 | 82.3 | 60.9 | 96 | 89.6 | 95.8 | – | 824
